From publication PMC9064899 (The FEBS journal, 2021)
Substitutions are numbered along the chain they refer to.

How the values were obtained:
UBIAD1 D112G = biological target: T1, UBIAD1 D112G (Homo sapiens, UniProt Q9Y5Z9, D112G); assay: Cell-based UBIAD1 functional assay
T1 sequence (Q9Y5Z9 1-338 D112G): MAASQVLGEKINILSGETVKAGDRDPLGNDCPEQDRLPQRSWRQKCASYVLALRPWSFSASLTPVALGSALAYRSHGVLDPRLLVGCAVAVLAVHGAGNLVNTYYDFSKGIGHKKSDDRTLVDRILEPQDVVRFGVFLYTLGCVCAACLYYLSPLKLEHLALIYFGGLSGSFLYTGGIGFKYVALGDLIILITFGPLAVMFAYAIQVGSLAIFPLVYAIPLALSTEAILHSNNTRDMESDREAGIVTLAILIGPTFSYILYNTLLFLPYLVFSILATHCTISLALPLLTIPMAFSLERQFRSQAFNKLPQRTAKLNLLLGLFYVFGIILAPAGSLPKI
In short: (§1)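 Wild-type or mutant human UBIAD1 in pCI-neo was transiently transfected into Ubiad1-knockout FIXgla-PC/HEK293 cells (DMEM/F12, 10% FBS). […] After 24 h, carboxylated FIXgla-PC in the medium was measured by ELISA. Activity was normalized to wild type (100%), and EC50 came from a curve fit. Mean ± SD, n=3 independent experiments.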

UBIAD1 D112N = biological target: T2, UBIAD1 D112N (Homo sapiens, UniProt Q9Y5Z9, D112N); assay: Cell-based UBIAD1 functional assay
T2 sequence (Q9Y5Z9 1-338 D112N): T1 sequence (Q9Y5Z9 1-338 D112G) with G112N
In short: as §1

## CC1=CC(=O)c2ccccc2C1=O [vitamin K3, menadione]
UBIAD1 D112G
  EC50: 5.1 ± 0.8 nM
UBIAD1 D112G; D112G, 1 μM vitamin K3
  Vitamin K-dependent carboxylation Activity ± SD: 104.8 ± 3%
UBIAD1 D112N
  EC50: 6.4 ± 0.6 nM
UBIAD1 D112N; D112N, 1 μM vitamin K3
  Vitamin K-dependent carboxylation Activity ± SD: 109.6 ± 5.2%
